# In publication PMC8114962 (Advanced therapeutics, 2021):
# Assays:
# [1] = biological target: T1, recombinant dg-Bcan protein (Homo sapiens, UniProt Q96GW7); test: Octet binding kinetics analysis, recombinant dg-Bcan; settings: Octet RED
# T1 sequence (Q96GW7 23-911): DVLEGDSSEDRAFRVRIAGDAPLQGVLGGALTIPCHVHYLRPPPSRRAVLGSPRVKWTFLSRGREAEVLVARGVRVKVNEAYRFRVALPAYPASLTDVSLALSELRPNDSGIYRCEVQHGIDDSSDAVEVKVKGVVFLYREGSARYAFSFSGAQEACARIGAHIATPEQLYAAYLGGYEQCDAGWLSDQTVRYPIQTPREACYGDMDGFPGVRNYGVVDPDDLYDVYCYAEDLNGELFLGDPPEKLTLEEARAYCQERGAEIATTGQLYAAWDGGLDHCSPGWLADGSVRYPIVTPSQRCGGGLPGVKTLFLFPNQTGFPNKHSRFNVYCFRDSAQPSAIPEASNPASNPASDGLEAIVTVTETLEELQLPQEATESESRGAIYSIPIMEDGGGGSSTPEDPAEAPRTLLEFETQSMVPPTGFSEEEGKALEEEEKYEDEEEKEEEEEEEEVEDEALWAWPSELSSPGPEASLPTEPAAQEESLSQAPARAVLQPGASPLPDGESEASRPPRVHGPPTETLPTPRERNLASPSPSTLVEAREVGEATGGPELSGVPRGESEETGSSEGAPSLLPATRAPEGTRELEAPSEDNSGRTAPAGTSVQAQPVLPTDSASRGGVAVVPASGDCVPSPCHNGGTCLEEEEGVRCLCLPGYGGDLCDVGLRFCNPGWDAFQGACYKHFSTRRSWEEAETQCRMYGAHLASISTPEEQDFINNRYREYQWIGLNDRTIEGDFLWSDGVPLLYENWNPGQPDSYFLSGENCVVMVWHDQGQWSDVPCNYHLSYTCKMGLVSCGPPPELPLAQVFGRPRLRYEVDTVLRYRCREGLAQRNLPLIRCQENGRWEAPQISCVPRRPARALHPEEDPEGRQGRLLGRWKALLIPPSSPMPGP
# Method in brief: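 Binding kinetics of test peptides measured by biolayer interferometry (Octet RED384) against recombinant human brevican, deglycosylated before use and held in PBS with 0.1 mM EDTA, pH 6.8. Fully glycosylated Bcan served as a comparison protein. The run used working buffer (0.9% NaCl irrigation, 0.05% Tween) with 1000 rpm agitation at 30°C. KD and Rmax came from a one-site specific binding non-linear regression fit.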
# [2] = Solubility in aqueous solution; format: physicochemical; settings: observation
dg-Bcan protein binding [1],Substance,solubility in aqueous solution [2]
did not exhibit dg-Bcan protein binding,Scr-7,
,BTP-2,insoluble and precipitated in aqueous solution
